We go through four molecules from ChEMBL document CHEMBL1125745, “Unsaturated and carbocyclic nucleoside analogues: synthesis, antitumor, and antiviral activity” (J Med Chem, 1991).

Test [1] has as its system PO3. The test can be described thus: Cytotoxicity was evaluated against PO3 cell line at 250 ug/disk. In kind it is functional, Mus musculus. A digest of the protocol: (§1)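 Disk zone assay: analogue dilutions on 6.5 mm paper disks were placed on dishes with a 0.8% agar bottom layer and a 0.44% soft-agar top layer of tumor cells (≤1 × 10^5/plate) in Fishers-CMRL-1066 with 12% horse serum. Plates were incubated 6-10 days and the inhibition zone was measured by microscope; 200 zone units = 6 mm.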

Test [2] deals with L1210. As to the kind of experiment: Cytotoxicity was evaluated against L1210 leukemia cell line at 250 ug/disk. In kind it is functional, Mus musculus. A digest of the protocol: as §1
The species named for test [3] is Mus musculus. The test can be described thus: Cytotoxicity was evaluated. In kind it is functional. The essentials: (§2)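 SC-1 cells (1 × 10^4 cells/mL) were seeded, incubated overnight at 37 °C, refed with EMEM-10 and given diluted analogue in triplicate for 72 h at 37 °C. Cells were trypsinized and counted in a Coulter counter. The mean of three wells gave percent of control count, and IC50 was calculated by linear regression.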

Test [4] is described as follows: Selectivity index which is the ratio of IC50 to EC50 of R-MuLV. In kind it is functional.
The species named for test [5] is Mus musculus. The test can be described thus: Concentration that reduces Rauscher murine leukemia virus titer by 50%. The class given is functional, organism-based. A digest of the protocol:
(§3)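 SC-1 cells (1 × 10^4/well) were pretreated with polybrene, infected 2 h at 37 °C with F-MuLV or R-MuLV in EMEM-5 with 8 µg/mL polybrene, washed, and refed with analogue for 72 h. They were then UV-irradiated and overlaid with XC cells (2 × 10^5) for 48 h, fixed and stained with crystal violet. Multinucleated cells were counted and EC50 was taken by linear regression versus untreated cultures.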

The species entered for test [6] is Mus musculus. The test can be described thus: Concentration that reduces Friend murine leukemia virus titer by 50%. The class given is functional, organism-based. A digest of the protocol: as §3
The subject of test [7] is L1210. The test can be described thus: Inhibitory activity against murine leukemia L1210 cells. The class given is functional, cell-based. Particulars: Mus musculus.
Test [8] can be described thus: Cytotoxicity was evaluated against low malignancy line at 250 ug/disk. In kind it is functional. A digest of the protocol: as §1
A short description of test [9]: Selectivity index is the ratio of IC50 to EC50 of F-MuLV. The class given is functional.
The species named for test [10] is Mus musculus. As to the kind of experiment: Inhibition of incorporation of labeled precursor into macromolecules of noninfected SC-1 cells with the compound at a concentration 300 uM determined against thymidine. The class given is functional. The essentials: (§4)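 SC-1 cells seeded in 24-well trays at 1 × 10^4 cells/mL, incubated overnight at 37 °C, then exposed to analogue for 72 h at 37 °C. Labeled thymidine (2.5 µCi), [3H-5,6]uridine or [3H-4,5]leucine was added. After 4 h, cells were washed with cold PBS, lysed in 1% SDS/0.01 M EDTA/0.01 M Tris pH 7.7, and lysates were dried on GF/B filters. Result given as % of untreated incorporation.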

The species entered for test [11] is Mus musculus. The test can be described thus: Cytotoxicity was evaluated and represented as IC50. The class given is functional. The essentials:
as §2

The species named for test [12] is Mus musculus. The test can be described thus: Inhibition of incorporation of labeled precursor into macromolecules of noninfected SC-1 cells with the compound at a concentration 300 uM determined against leucine. In kind it is functional. The essentials:
as §4

Test [13] is filed under the species Mus musculus. As to the kind of experiment: Inhibition of incorporation of labeled precursor into macromolecules of noninfected SC-1 cells with the compound at a concentration 100 uM determined against leucine. The class given is functional. The essentials:
(§5)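 Noninfected SC-1 cells were incubated with analogue as in the cytotoxicity setup, and [3H]thymidine, [3H]uridine or [3H]leucine was added. After 4 h, wells were washed with ice-cold PBS and cells were lysed in 1% SDS, 0.01 M EDTA, 0.01 M Tris pH 7.7. Lysates were dried on glass-fiber filters, and label is expressed as percent of incorporation in untreated cells.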

For test [14], the species on record is Mus musculus. As to the kind of experiment: Inhibition of incorporation of labeled precursor into macromolecules of noninfected SC-1 cells with the compound at a concentration 300 uM determined against uridine. The class given is functional. A digest of the protocol:
as §4

The species named for test [15] is Mus musculus. The test can be described thus: Inhibition of incorporation of labeled precursor into macromolecules of noninfected SC-1 cells with the compound at a concentration 100 uM determined against thymidine. In kind it is functional. The essentials:
as §5

Test [16] is filed under the species Mus musculus. The test can be described thus: Inhibition of incorporation of labeled precursor into macromolecules of noninfected SC-1 cells with the compound at a concentration 100 uM determined against uridine. The class given is functional. A digest of the protocol: as §5
In test [17] the test system is L1210. The test can be described thus: Compound were evaluated for inhibition of macromolecular synthesis in murine leukemia L1210 cells at 4 hour against DNA. In kind it is functional, Mus musculus. Also on record: scale not given: the % may be the effect or the level left.
The test system of test [18] is L1210. As to the kind of experiment: Compound were evaluated for inhibition of macromolecular synthesis in murine leukemia L1210 cells at 4 hour against RNA. The class given is functional, Mus musculus. Also on record: scale not given: the % may be the effect or the level left.
Test [19] deals with L1210. The test can be described thus: Compound were evaluated for inhibition of macromolecular synthesis in murine leukemia L1210 cells at 1 hour against RNA. The class given is functional, Mus musculus. More on the design: scale not given: the % may be the effect or the level left.
A short description of test [20]: Cytotoxicity was evaluated against low malignancy line at 500 ug/disk. In kind it is functional. A digest of the protocol:
as §1

Test [21] relates to L1210. As to the kind of experiment: Compound were evaluated for inhibition of macromolecular synthesis in murine leukemia L1210 cells at 4 hour against Protein. In kind it is functional, Mus musculus. Also on record: scale not given: the % may be the effect or the level left.
Test [22] has as its system MC-38. The test can be described thus: Cytotoxicity was evaluated against C38 solid tumor of mouse at 500 ug/disk. Also on record: unit not given beside the values. In kind it is functional. A digest of the protocol:
as §1

Test [23] relates to L1210. As to the kind of experiment: Compound were evaluated for inhibition of macromolecular synthesis in murine leukemia L1210 cells at 1 hour against Protein. In kind it is functional, Mus musculus. More on the design: scale not given: the % may be the effect or the level left.
The subject of test [24] is L1210. As to the kind of experiment: Cytotoxicity was evaluated against L1210 leukemia cell line at 500 ug/disk. The class given is functional, Mus musculus. The essentials: as §1
The test system of test [25] is L1210. The test can be described thus: Compound were evaluated for inhibition of macromolecular synthesis in murine leukemia L1210 cells at 1 hour against DNA. The class given is functional, Mus musculus. Also on record: scale not given: the % may be the effect or the level left.
Test [26] concerns Nucleic Acid. As to the kind of experiment: Compound was evaluated for inhibition of macromolecular synthesis in murine leukemia L1210 cells at 1 hour against DNA. The conditions noted are these: Mus musculus. In kind it is functional, cell-based. More on the design: scale not given: the % may be the effect or the level left.
Test [27] deals with Nucleic Acid. As to the kind of experiment: Compound was evaluated for inhibition of macromolecular synthesis in murine leukemia L1210 cells at 4 hour against DNA. In kind it is functional, cell-based. Also on record: scale not given: the % may be the effect or the level left. The conditions noted are these: Mus musculus.
The species entered for test [28] is Mus musculus. As to the kind of experiment: Compound was evaluated for inhibition of macromolecular synthesis in murine leukemia L1210 cells at 1 hour against Protein. In kind it is functional. More on the design: scale not given: the % may be the effect or the level left.
Test [29] is filed under the species Mus musculus. As to the kind of experiment: Compound was evaluated for inhibition of macromolecular synthesis in murine leukemia L1210 cells at 8 hour against Protein. Also on record: scale not given: the % may be the effect or the level left. The class given is functional.
For test [30], the system named is Nucleic Acid. The test can be described thus: Compound was evaluated for inhibition of macromolecular synthesis in murine leukemia L1210 cells at 8 hour against RNA. Particulars: Mus musculus. The class given is functional, cell-based. More on the design: scale not given: the % may be the effect or the level left.
Test [31] can be described thus: Cytotoxicity was evaluated against low malignancy line at 1000 ug/disk. The class given is functional. The essentials:
as §1

Test [32] is filed under the species Homo sapiens. The test can be described thus: Cytotoxicity was evaluated against C116 human solid tumor at 1000 ug/disk. The class given is functional. A digest of the protocol:
as §1

In test [33] the test system is Nucleic Acid. The test can be described thus: Compound was evaluated for inhibition of macromolecular synthesis in murine leukemia L1210 cells at 4 hour against RNA. The class given is functional, cell-based. More on the design: scale not given: the % may be the effect or the level left. The conditions noted are these: Mus musculus.
For test [34], the system named is Nucleic Acid. As to the kind of experiment: Compound was evaluated for inhibition of macromolecular synthesis in murine leukemia L1210 cells at 8 hour against DNA. In kind it is functional, cell-based. More on the design: scale not given: the % may be the effect or the level left. Particulars: Mus musculus.
The species entered for test [35] is Mus musculus. As to the kind of experiment: Compound was evaluated for inhibition of macromolecular synthesis in murine leukemia L1210 cells at 4 hour against Protein. In kind it is functional. More on the design: scale not given: the % may be the effect or the level left.
In test [36] the test system is Nucleic Acid. The test can be described thus: Compound was evaluated for inhibition of macromolecular synthesis in murine leukemia L1210 cells at 1 hour against RNA. In kind it is functional, cell-based. More on the design: scale not given: the % may be the effect or the level left. Particulars: Mus musculus.
Test [37] relates to L1210. The test can be described thus: Cytotoxicity was evaluated against L1210 leukemia cell line at 1000 ug/disk. In kind it is functional, Mus musculus. A digest of the protocol: as §1
Test [38] concerns MC-38. The test can be described thus: Cytotoxicity was evaluated against C38 solid tumor of mouse at 1000 ug/disk. The class given is functional. The essentials:
as §1

With `Nc1ncnc2c1ncn2C/C=C\CO`, the Cytotoxicity in [1] came to 260; in test [2], 200; in [8], 240. The IC50 is above 300 µM in test [3] and 490 µM in test [7]. Besides, the figures for the SI in test [4] and in test [9] were above 2.4 and above 1.7, respectively. Also, the EC50 came to 124 µM in test [5] and 175 µM in [6].

Consider `Nc1ncnc2c1ncn2CC#CCO`, for which the Precursor inhibition in test [10] worked out at 36%; in test [12] it was 75%; in test [13], 88%; in test [14], 66%; in [15], 60%; in test [16] it was 67%. Moreover, the IC50 in test [11] was 407 µM; in test [7], 490 µM. The SI in test [4] was found to be 2.6; in test [9] it was 1.7. Moreover, the EC50 in [5] was determined as 156 µM; in test [6] it was 245 µM.

As to `Nc1ncnc2c1ncn2C/C=C\CCl`, the Control in test [17] is recorded as 68%; in test [18] it was 73%; in [19], 98%; in test [21] it was 60%; in test [23], 99%; in test [25], 80%. Also, the Cytotoxicity in test [20] was 200; in test [22] it was 280; in test [24], 220. The molecule further registered an IC50 in test [7] of 22 µM.

Consider `Oc1nccc(NCC#CCCl)n1`, for which the Control stood at 60% in test [26]; 35% in test [27]; 85% in test [28]; 55% in test [29]; 18% in [30]; 60% in test [33]. Also, the Control in [34] came to 5%; in test [35] it was 70%; in test [36], 75%. The Cytotoxicity in test [31] came out at 600; in test [32], 660; in test [37], 530; in [38], 720. This molecule came in with an IC50 in test [7] of 20 µM.

A word on the IC50: it is the concentration that gives 50% inhibition. A word on the EC50: it is the concentration that produces a half-maximal response.
